Test results published in ChEMBL document CHEMBL3596157, “Heteroaromatic analogs of the resveratrol analog DMU-212 as potent anti-cancer agents” (2015).

Key:
Format in all cases: functional
[1] = Growth inhibition of human BT549 cells after 48 hrs by SRB assay; settings: BT-549, 48 h
Procedure, shortened: (§1)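 NCI-60 panel screen. Cells exposed for 48 h to five concentrations (10−4, 10−5, 10−6, 10−7 and 10−8 M). Sulforhodamine B optical density is read just before compound addition (time zero) and after 48 h, for both treated and vehicle-control wells. Percent growth is calculated against control. GI50 is the concentration giving a 50% reduction in net cell growth relative to cell numbers on day 0.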

NCI-H522 = experiment: Growth inhibition of human NCI-H522 cells after 48 hrs by SRB assay; settings: NCI-H522, 48 h; procedure, shortened: as §1
ACHN = experiment: Growth inhibition of human ACHN cells after 48 hrs by SRB assay; procedure, shortened: as §1
SK-MEL-28 = experiment: Growth inhibition of human SK-MEL-28 cells after 48 hrs by SRB assay; settings: SK-MEL-28, 48 h; procedure, shortened: as §1
KM12 = experiment: Growth inhibition of human KM12 cells after 48 hrs by SRB assay; settings: KM12, 48 h; procedure, shortened: as §1
SW-620 = experiment: Growth inhibition of human SW620 cells after 48 hrs by SRB assay; settings: SW-620, 48 h
Procedure, shortened: (§2)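 NCI-60 panel cells; preliminary single-dose screen at 10−5 M, then five-dose testing at 10−4 to 10−8 M (tenfold steps) with 48 h exposure. SRB-stained optical density read before compound addition (time zero), after 48 h with compound, and with vehicle control. Percent growth is calculated against control. GI50 is the concentration giving 50% reduction in net growth relative to day-0 cell number.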

[2] = Growth inhibition of human HOP92 cells after 48 hrs by SRB assay; settings: HOP-92, 48 h; procedure, shortened: as §1
OVCAR-4 = experiment: Growth inhibition of human OVCAR4 cells after 48 hrs by SRB assay; settings: OVCAR-4, 48 h; procedure, shortened: as §1
[3] = Growth inhibition of human RXF393 cells after 48 hrs by SRB assay; settings: RXF 393, 48 h; procedure, shortened: as §1
PC-3 = experiment: Growth inhibition of human PC3 cells after 48 hrs by SRB assay; settings: PC-3, 48 h; procedure, shortened: as §1
[4] = Growth inhibition of human HCC2998 cells after 48 hrs by SRB assay; settings: HCC 2998, 48 h; procedure, shortened: as §1
Malme-3M = experiment: Growth inhibition of human MALME-3M cells after 48 hrs by SRB assay; procedure, shortened: as §1
SK-MEL-5 = experiment: Growth inhibition of human SK-MEL-5 cells after 48 hrs by SRB assay; settings: SK-MEL-5, 48 h; procedure, shortened: as §1
CAKI-1 = experiment: Growth inhibition of human Caki1 cells after 48 hrs by SRB assay; settings: CAKI-1, 48 h; procedure, shortened: as §1
MDA-MB-468 = experiment: Growth inhibition of human MDA-MB-468 cells after 48 hrs by SRB assay; settings: MDA-MB-468, 48 h; procedure, shortened: as §1
CCRF-CEM = experiment: Growth inhibition of human CCRF-CEM cells after 48 hrs by SRB assay; procedure, shortened: as §1
U-251 = experiment: Growth inhibition of human U251 cells after 48 hrs by SRB assay; settings: U-251, 48 h; procedure, shortened: as §2
IGROV-1 = experiment: Growth inhibition of human IGROV1 cells after 48 hrs by SRB assay; settings: IGROV-1, 48 h; procedure, shortened: as §1
DU-145 = experiment: Growth inhibition of human DU145 cells after 48 hrs by SRB assay; settings: DU-145, 48 h; procedure, shortened: as §1
[5] = Growth inhibition of human MOLT4 cells after 48 hrs by SRB assay; settings: MOLT-4, 48 h; procedure, shortened: as §1
[6] = Growth inhibition of human LOXIMVI cells after 48 hrs by SRB assay; settings: LOX IMVI; procedure, shortened: as §1
[7] = Growth inhibition of human Hs578T cells after 48 hrs by SRB assay; settings: Hs-578T; procedure, shortened: as §1
SK-MEL-2 = experiment: Growth inhibition of human SK-MEL-2 cells after 48 hrs by SRB assay; settings: SK-MEL-2, 48 h; procedure, shortened: as §1
UO-31 = experiment: Growth inhibition of human UO31 cells after 48 hrs by SRB assay; settings: UO-31, 48 h; procedure, shortened: as §2
HCT-15 = experiment: Growth inhibition of human HCT15 cells after 48 hrs by SRB assay; settings: HCT-15, 48 h; procedure, shortened: as §1
MDA-MB-435 = experiment: Growth inhibition of human MDA-MB-435 cells after 48 hrs by SRB assay; settings: MDA-MB-435, 48 h; procedure, shortened: as §1
HCT-116 = experiment: Growth inhibition of human HCT116 cells after 48 hrs by SRB assay; settings: HCT-116, 48 h; procedure, shortened: as §1
MDA-MB-231 = experiment: Growth inhibition of human MDA-MB-231/ATCC cells after 48 hrs by SRB assay; settings: MDA-MB-231, 48 h; procedure, shortened: as §1
SF-268 = experiment: Growth inhibition of human SF268 cells after 48 hrs by SRB assay; settings: SF-268, 48 h; procedure, shortened: as §1
HOP-62 = experiment: Growth inhibition of human HOP62 cells after 48 hrs by SRB assay; settings: HOP-62, 48 h; procedure, shortened: as §1
TK-10 = experiment: Growth inhibition of human TK10 cells after 48 hrs by SRB assay; settings: TK-10, 48 h; procedure, shortened: as §2
K562 = experiment: Growth inhibition of human K562 cells after 48 hrs by SRB assay; settings: K562, 48 h; procedure, shortened: as §1
OVCAR-8 = experiment: Growth inhibition of human OVCAR8 cells after 48 hrs by SRB assay; settings: OVCAR-8, 48 h; procedure, shortened: as §1
NCI-H23 = experiment: Growth inhibition of human NCI-H23 cells after 48 hrs by SRB assay; settings: NCI-H23, 48 h; procedure, shortened: as §1
786-0 = experiment: Growth inhibition of human 786-0 cells after 48 hrs by SRB assay; settings: 786-0, 48 h; procedure, shortened: as §1
[8] = Growth inhibition of human SF295 cells after 48 hrs by SRB assay; settings: SF-295, 48 h; procedure, shortened: as §1
SNB-19 = experiment: Growth inhibition of human SNB19 cells after 48 hrs by SRB assay; settings: SNB-19, 48 h; procedure, shortened: as §1
[9] = Growth inhibition of human NCI-ADR-RES cells after 48 hrs by SRB assay; procedure, shortened: as §1
NCI-H226 = experiment: Growth inhibition of human NCI-H226 cells after 48 hrs by SRB assay; settings: NCI-H226, 48 h; procedure, shortened: as §1
SN12C = experiment: Growth inhibition of human SN12C cells after 48 hrs by SRB assay; procedure, shortened: as §1
A498 = experiment: Growth inhibition of human A498 cells after 48 hrs by SRB assay; settings: A498, 48 h; procedure, shortened: as §1
SNB-75 = experiment: Growth inhibition of human SNB75 cells after 48 hrs by SRB assay; settings: SNB-75, 48 h; procedure, shortened: as §2
SR = experiment: Growth inhibition of human SR cells after 48 hrs by SRB assay; procedure, shortened: as §2
HL-60(TB) = experiment: Growth inhibition of human HL-60(TB) cells after 48 hrs by SRB assay; settings: HL-60, 48 h
Procedure, shortened: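 NCI-60 panel screen: cells were exposed to test agent at five concentrations (10−4, 10−5, 10−6, 10−7 and 10−8 M) for 48 h. Sulforhodamine B optical density was read at time zero and after exposure to compound or vehicle control, and growth percentage versus control was calculated. GI50 was taken as the concentration giving a 50% reduction in net cell growth relative to day 0 cell numbers.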

HT-29 = experiment: Growth inhibition of human HT-29 cells after 48 hrs by SRB assay; settings: HT-29, 48 h; procedure, shortened: as §1
A549 = experiment: Growth inhibition of human A549/ATCC cells after 48 hrs by SRB assay; settings: A549, 48 h; procedure, shortened: as §1
[10] = Growth inhibition of human COLO205 cells after 48 hrs by SRB assay; settings: COLO 205, 48 h; procedure, shortened: as §1
OVCAR-3 = experiment: Growth inhibition of human OVCAR3 cells after 48 hrs by SRB assay; settings: OVCAR-3, 48 h; procedure, shortened: as §1
NCI-H460 = experiment: Growth inhibition of human NCI-H460 cells after 48 hrs by SRB assay; settings: NCI-H460, 48 h; procedure, shortened: as §1
SK-OV-3 = experiment: Growth inhibition of human SKOV3 cells after 48 hrs by SRB assay; settings: SK-OV-3, 48 h; procedure, shortened: as §1
OVCAR-5 = experiment: Growth inhibition of human OVCAR5 cells after 48 hrs by SRB assay; settings: OVCAR-5, 48 h; procedure, shortened: as §1
UACC-62 = experiment: Growth inhibition of human UACC62 cells after 48 hrs by SRB assay; settings: UACC-62, 48 h; procedure, shortened: as §2
[11] = Growth inhibition of human RPMI8226 cells after 48 hrs by SRB assay; settings: RPMI-8226, 48 h; procedure, shortened: as §1
[12] = Growth inhibition of human SF539 cells after 48 hrs by SRB assay; settings: SF-539, 48 h; procedure, shortened: as §1
MCF7 = experiment: Growth inhibition of human MCF7 cells after 48 hrs by SRB assay; settings: MCF7, 48 h; procedure, shortened: as §1
M14 = experiment: Growth inhibition of human M14 cells after 48 hrs by SRB assay; settings: M14, 48 h; procedure, shortened: as §1

## COc1cc(/C=C/c2cc3ccccc3[nH]2)cc(OC)c1OC
[1]
  GI50: 0.938 µM
NCI-H522
  GI50: 0.294 µM
ACHN
  GI50: 0.62 µM
SK-MEL-28
  GI50: 0.944 µM
KM12
  GI50: 0.436 µM
SW-620
  GI50: 0.333 µM
[2]
  GI50: 0.201 µM
OVCAR-4
  GI50: 0.691 µM
[3]
  GI50: 0.275 µM
PC-3
  GI50: 0.381 µM
[4]
  GI50: 2.25 µM
Malme-3M
  GI50: 0.388 µM
SK-MEL-5
  GI50: 0.305 µM
CAKI-1
  GI50: 0.382 µM
MDA-MB-468
  GI50: 0.285 µM
CCRF-CEM
  GI50: 0.368 µM
U-251
  GI50: 0.442 µM
IGROV-1
  GI50: 0.504 µM
DU-145
  GI50: 0.384 µM
[5]
  GI50: 0.854 µM
[6]
  GI50: 0.664 µM
[7]
  GI50: 0.257 µM
SK-MEL-2
  GI50: 0.426 µM
UO-31
  GI50: 0.172 µM
HCT-15
  GI50: 0.469 µM
MDA-MB-435
  GI50: 0.15 µM
HCT-116
  GI50: 0.534 µM
MDA-MB-231
  GI50: 1.3 µM
SF-268
  GI50: 0.708 µM
HOP-62
  GI50: 0.933 µM
TK-10
  GI50: 21.6 µM
K562
  GI50: 0.393 µM
OVCAR-8
  GI50: 0.587 µM
NCI-H23
  GI50: 0.677 µM
786-0
  GI50: 0.802 µM
[8]
  GI50: 0.311 µM
SNB-19
  GI50: 0.461 µM
[9]
  GI50: 0.365 µM
NCI-H226
  GI50: 0.559 µM
SN12C
  GI50: 1.64 µM
A498
  GI50: 0.281 µM
SNB-75
  GI50: 0.329 µM
SR
  GI50: 0.241 µM
HL-60(TB)
  GI50: 0.347 µM
HT-29
  GI50: 0.335 µM
A549
  GI50: 0.624 µM
[10]
  GI50: 0.343 µM
OVCAR-3
  GI50: 0.234 µM
NCI-H460
  GI50: 0.374 µM
SK-OV-3
  GI50: 0.676 µM
OVCAR-5
  GI50: 0.963 µM
UACC-62
  GI50: 0.465 µM
[11]
  GI50: 0.388 µM
[12]
  GI50: 0.231 µM
MCF7
  GI50: 0.395 µM
M14
  GI50: 0.332 µM
